The results in this text go back to ChEMBL document CHEMBL1828537, “Halogenated 2'-benzoylpyridine thiosemicarbazone (XBpT) chelators with potent and selective anti-neoplastic activity: relationship to intracellular redox activity” (J Med Chem, 2011).

Some results are limits rather than exact numbers.

In data set [1] the test system is SK-N-MC. Briefly: Antiproliferative activity against human SK-N-MC cells after 72 hrs by MTS assay. It is filed as functional, cell-based. Background: Tetrazolium assays rely on reduction of a dye to a coloured formazan, in cell work by metabolically active cells.
Data set [2] deals with SK-N-MC. Briefly: Induction of Fe efflux in human SK-N-MC cells assessed as release of intracellular 59Fe up to 25 uM after 3 hrs by gamma-scintillation counting. Format: functional.
A short description of data set [3]: Toxicity in human SK-N-MC cells assessed as cell viability after 3 hrs by trypan blue staining. It is filed as cell-based. On the set-up: concentration or dose not given beside the values. To be noted: read-out: Activity. The method in brief:
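Viability of SK-N-MC cells judged by Trypan blue staining after the 3 h chelator incubation used in the 59Fe mobilization assays.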

For data set [4], the system named is SK-N-MC. Kind of data set: 59Fe uptake from transferrin in human SK-N-MC cells at 25 uM after 3 hrs relative to control.
In another data set the test system is MRC5. Kind of data set: Cytotoxicity against human MRC5 cells after 72 hrs […]. The following applies: MRC5, 72 h. Format: cell-based.
Data set [5] in a line: Therapeutic index, ratio of IC50 for human MRC5 cells to IC50 for human SK-N-MC cells. It is filed as cell-based. To be noted: MRC5 cells and SK-N-MC cells, read-out: Ratio IC50.
The subject of data set [6] is SK-N-MC. Kind of data set: Induction of intracellular reactive oxygen species production in human SK-N-MC cells assessed as oxidation of H2DCF into DCF at 25 uM after 3 hrs by FACS analysis relative to control. Format: functional. For orientation: Flow cytometry measures light scatter and fluorescence of single cells or particles in a stream.
A further data set relates to M109. Kind of data set: Anticancer activity against mouse M109 cells xenografted in iv dosed CD2F1 mouse assessed as reduction in tumor growth after 5 days. It is filed as functional.

A word on the IC50: it is the point on the concentration scale where inhibition reaches its midpoint. Take `O=C(N/N=C/c1c(O)ccc2ccccc12)c1ccncc1`: the midpoint of inhibition in the data set with SK-N-MC [1], the IC50, lay at 2530 nM. For the same compound, the Activity in the data set with SK-N-MC [2] came out at 55%. In addition, the viability at 3 h in data set [3] was greater than 99%. In the data set on SK-N-MC [4], the level, % of control at 25 µM stood at 6%.

With `NC(=S)N/N=C(\c1ccccc1)c1ccccn1`, the figures for the IC50 with SK-N-MC [1] and in the data set with MRC5 were 5590 nM and greater than 25000 nM, respectively. The viability at 3 h in data set [3] was greater than 99%.

As to `CCNC(=S)N/N=C(\c1ccccc1)c1ccccn1`, the results for the IC50 in the data set with SK-N-MC [1] and with MRC5 were 12 nM and 738 nM, respectively. For the same compound, the selectivity ratio in data set [5] came to 64. In addition, the Activity in the data set on SK-N-MC [6] was found to be 138%. Also, the viability at 3 h in data set [3] was greater than 99%.

For `CC(=O)N(O)CCCCCNC(=O)CCC(=O)N(O)CCCCCNC(=O)CCC(=O)N(O)CCCCCN` [DEFEROXAMINE], the midpoint of inhibition in the data set with SK-N-MC [1], the IC50, lay at 22700 nM. Moreover, in the data set with SK-N-MC [2], the Activity amounted to 23%. The viability at 3 h in data set [3] was greater than 99%. For the same compound, the level, % of control at 25 µM in the data set with SK-N-MC [4] was found to be 74%.

On to `CNC(=S)N/N=C(\c1ccccc1)c1ccccn1`, for which the concentration for half-maximal inhibition (IC50) with SK-N-MC [1] came to 24 nM; in the data set with MRC5, 2320 nM. Also, the selectivity ratio in data set [5] amounted to 96. Further, the Activity in the data set with SK-N-MC [6] was 114%. In data set [3], the viability at 3 h was greater than 99%.

`CN(C)C(=S)N/N=C(\c1ccccc1)c1ccccn1`: the 50% inhibitory concentration (IC50) in the data set with SK-N-MC [1] stood at 9 nM; with MRC5, 1010 nM. The selectivity ratio in data set [5] came to 116. Further, the Activity in the data set with SK-N-MC [6] stood at 156%. Moreover, in data set [3], the viability at 3 h was greater than 99%.

For the compound `CN(C)C(=S)NN=C(c1ccccn1)c1ccccn1`, in the data set on M109, the “inhibition (INH)” value was 50%. In the data set with SK-N-MC [1], this compound gave a 50% inhibitory concentration (IC50) of 4 nM. Moreover, the Activity in the data set on SK-N-MC [2] is 53%. For the same compound, the viability at 3 h in data set [3] was greater than 99%. This compound also gave a level, % of control at 25 µM in the data set on SK-N-MC [4] of 4%.
